The entries come from a sample that favours hits as a whole.
CHOP UPR activ – apoptotic UPR (CHOP) activation | activation, % at 10 µM | actives 0.34% (n = 330,000) | CHO-CHOP luciferase reporter, luminescence; percent of tunicamycin response over DMSO baseline;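 active means at 10 µM dose, activation of 40% or more, normalized to positive control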;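 further: 100% = tunicamycin at 10 µg/mL and 0% = DMSO alone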
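Assay system: CHO-CHOP cells, stable luciferase reporter of PERK-eIF2a-CHOP signalling / Buffer or medium: F12 plus 10% serum / Compound dosing: one dose, 10 µM in 0.5% DMSO / Times: 6 h compound treatment, 37 °C / Technique: luciferase luminescence / Read-out: % reporter activation, DMSO baseline versus tunicamycin full activation / Benchmarks: tunicamycin and DMSO controls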
hiPSC survival – hiPSC single-cell survival enhancement. survival enhancement, % at 20 µM. actives 0.044% (n = 360,000). ATPlite luminescence; 100% = ROCK inhibitor wells, 0% = DMSO; in the data active means survival enhancement above about 18%;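 further: cells exposed to compounds for 16 hours before the ATP read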
UPR XBP1 act – activators of adaptive arm of unfolded protein response (XBP1); CHO-XBP1 luciferase reporter, IRE1-XBP1 UPR activation, luminescence; percent of tunicamycin response, DMSO as zero; activation, % at 20 µM; actives 0.33% (n = 330,000); AID 463104;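 active means versus positive control, 20 µM dose yields 30% or more activation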;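 further: 100% = tunicamycin at 10 µg/mL and 0% = DMSO only wells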
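Material: CHO-XBP1 cells stably carrying IRE1-XBP1-driven luciferase reporter / Amount: 1000 cells per well / Compound: 20 µM, 1% DMSO / Times: 6 h treatment, 37 °C / Detection: luciferase luminescence / Measure: % activation of reporter signal versus tunicamycin and DMSO controls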
Cardio protect – modulators protecting cardiomyocytes from myocardial damage; H9c2 cardiomyocytes, H2O2 injury protection, ATPLite, 2 h; protection from H2O2 cell death, % at 20 µM; actives 0.63% (n = 360,000); AID 588492;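 active means compounds giving at least 50% protection of heart cells from peroxide-induced death in the single-dose screen, raw or plate-pattern-corrected value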;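 further: 0% = DMSO wells with peroxide and 100% = DMSO wells without peroxide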
CHOP inh – CHOP inhibition in unfolded protein response; CHO-K1 CHOP-promoter luciferase, tunicamycin-induced, 15-18 h; inhibition, % at 10 µM; actives 3.8% (n = 220,000);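 active means compounds that reduced the stress-induced luciferase reporter signal by more than about 70% of percent inhibition, limit read from the data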;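 further: 0% = tunicamycin plus vehicle and 100% = wells without tunicamycin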
Active calls of the source: *.

How did O=C(Nc1ccc(F)cc1)c1nc[nH]c1C(=O)Nc1ccccc1[N+](=O)[O-] do in these assays?
hiPSC survival: -0.6; Cardio protect: 3.8; CHOP inh: 87.1*

Results for O=S1(=O)CC(N2CCN(c3ccccn3)CC2)CN1Cc1ccccc1 (stereo not given) ?
hiPSC survival: 0.2; Cardio protect: 4.2

How did N#C/C(=C\c1cn[nH]c1-c1ccccc1)C(=O)NC1CCCCCC1 do in these assays?
CHOP UPR activ: -0.6; hiPSC survival: -2.3; UPR XBP1 act: 3.0; Cardio protect: -7.5; CHOP inh: 71.5*

Results for O=C(Cn1c2ccccc2c(=O)c2ccccc21)Nc1ccccc1F ?
CHOP UPR activ: -0.4; hiPSC survival: 1.1; UPR XBP1 act: -0.1; Cardio protect: -0.1; CHOP inh: 22.9

Results for O=C(N/N=C/c1c(O)ccc2ccccc12)c1[nH]ncc1Br ?
CHOP UPR activ: 2.4; hiPSC survival: 0.3; UPR XBP1 act: 3.8; Cardio protect: 38.6; CHOP inh: 77.9*

How did CC(C)(C)C1CCC2(CC1)C(C#N)=C(SCC(=O)NC1CCCCC1)NC(=O)C2C#N (stereo not given) do in these assays?
CHOP UPR activ: -2.8; hiPSC survival: -3.5; UPR XBP1 act: 1.1; Cardio protect: -21.9; CHOP inh: 81.2*

Results for CCc1ccc(C(C)NC(=O)/C(C#N)=C\c2cn[nH]c2-c2ccccc2)cc1 (stereo not given) ?
CHOP UPR activ: -0.7; hiPSC survival: -0.4; UPR XBP1 act: -1.6; Cardio protect: -8.4; CHOP inh: 78.4*

What do the screens show for `Cc1ccc([C@@H]2C[C@H]3[C@@H](CN2S(=O)(=O)c2ccc(Cl)cc2)C(=O)C[C@@H](c2ccccc2)N3S(=O)(=O)c2ccc(C)cc2)cc1`?
hiPSC survival: -0.2; Cardio protect: -6.3

What do the screens show for `Cc1ccccc1-c1nnc(SC(C)C(=O)NC2CCCC2)o1` (stereo not given)?
CHOP UPR activ: -2.5; hiPSC survival: 0.1; UPR XBP1 act: -1.4; Cardio protect: -4.4

Results for O=C(Nc1ccccc1)c1cc(C2CCCCN2S(=O)(=O)Cc2cccc(C(F)(F)F)c2)on1 (stereo not given) ?
hiPSC survival: -0.8; Cardio protect: 2.4

How did CCOc1ccccc1NC(=O)NC1(C(=O)NCc2cccnc2)CCCCC1 do in these assays?
CHOP UPR activ: -0.1; hiPSC survival: 0.5; UPR XBP1 act: -4.0; Cardio protect: 0.8

How did CC(C)N(c1ccccc1)c1ccc(NC(=O)[C@@H]2O[C@H](CO)[C@@H](O)[C@H]2O)cc1 do in these assays?
hiPSC survival: 2.8; Cardio protect: -1.9

Results for COc1ccc(C2CC(O)(c3ccccc3)Oc3c(C)ccc(C)c32)cc1 (stereo not given) ?
CHOP UPR activ: 3.8; hiPSC survival: 0.3; UPR XBP1 act: 1.7; Cardio protect: -2.3; CHOP inh: 97.9*

How did COc1ccc(O)c(/C=N/n2c(-c3ccco3)csc2=Nc2cccnc2)c1 do in these assays?
CHOP UPR activ: 0.1; hiPSC survival: -1.5; UPR XBP1 act: 8.4; Cardio protect: -5.9; CHOP inh: 0.3

What do the screens show for `CC1(C(=O)NCc2cccnc2)CCN1C(=O)c1cccc(F)c1` (stereo not given)?
hiPSC survival: 0.3; Cardio protect: 6.1

What do the screens show for `Oc1ccc(Cl)cc1C1=NNC(c2ccc(Cl)cc2)C1` (stereo not given)?
CHOP UPR activ: 17.7; hiPSC survival: -1.3; UPR XBP1 act: 7.4; Cardio protect: -2.7; CHOP inh: 78.3*

Results for Cc1ccccc1/C=C/C1=NCCN1 ?
CHOP UPR activ: 0.8; hiPSC survival: -4.0; UPR XBP1 act: -4.2; Cardio protect: 1.3; CHOP inh: 98.5*

How did OC(CNCCC1C=Nc2ccccc21)Cn1c2ccc(Cl)cc2c2cc(Cl)ccc21 (stereo not given) do in these assays?
hiPSC survival: -4.9; Cardio protect: -19.8; CHOP inh: 108.6*

How did COc1ccc(-c2nn3c(-c4ccc(F)cc4)nnc3s2)cc1 do in these assays?
CHOP UPR activ: 0.4; hiPSC survival: -0.1; UPR XBP1 act: 5.7; Cardio protect: 15.6; CHOP inh: 82.5*

What do the screens show for `C=CCSc1nnc2n(CCc3ccccc3)c(=O)c3c4c(sc3n12)COC(C)(C)C4`?
CHOP UPR activ: 0.9; hiPSC survival: 3.8; UPR XBP1 act: -2.7; Cardio protect: 5.3; CHOP inh: 70.8*

Results for Cc1ccccc1NC(=O)CN1C(=O)NC2(CCc3ccccc32)C1=O (stereo not given) ?
CHOP UPR activ: -1.5; hiPSC survival: 2.0; UPR XBP1 act: -0.5; Cardio protect: 3.6

What do the screens show for `COC(=O)c1c(NC(=O)COc2ccc(Cl)cc2)sc2c1CC(C)(C)NC2(C)C`?
CHOP UPR activ: 11.5; hiPSC survival: -0.3; UPR XBP1 act: 43.0*; Cardio protect: -16.9

How did O=C(CSc1cccc[n+]1[O-])Nc1ccccc1Oc1ccccc1 do in these assays?
CHOP UPR activ: 107.8*; hiPSC survival: 1.8; UPR XBP1 act: 14.9; Cardio protect: -11.5; CHOP inh: -87.2

How did O=C(COC(=O)c1ccccc1C(=O)OCC(=O)NCCc1c[nH]c2ccccc12)NCCc1c[nH]c2ccccc12 do in these assays?
CHOP UPR activ: 3.0; hiPSC survival: 1.5; UPR XBP1 act: 1.1; Cardio protect: 61.8*

How did CNS(=O)(=O)c1ccc(CNC[C@H]2O[C@@H](n3cc(C)c(=O)[nH]c3=O)C[C@@H]2O)cc1 do in these assays?
hiPSC survival: 3.2; Cardio protect: 4.7

Results for Cc1ccc(C(=O)n2c(N)nc3ccccc32)cc1 ?
CHOP UPR activ: -9.5; hiPSC survival: -4.7; UPR XBP1 act: -5.6; Cardio protect: -27.2; CHOP inh: 74.8*

What do the screens show for `O=C(Nc1cccc(C(F)(F)F)c1)C(Sc1ncnc2ccccc12)c1ccccc1` (stereo not given)?
CHOP UPR activ: 0.5; hiPSC survival: 0.6; UPR XBP1 act: -2.7; Cardio protect: 3.8; CHOP inh: 76.2*

Results for Cc1ccc(C(=O)OC2CCS(=O)(=O)c3sccc32)cc1 (stereo not given) ?
CHOP UPR activ: -0.7; hiPSC survival: -1.1; UPR XBP1 act: 0.2; Cardio protect: -7.2; CHOP inh: 76.9*

What do the screens show for `CNC(=O)c1c(NC(=O)c2ccc(S(=O)(=O)N(C)c3ccccc3)cc2)sc2c1CCN(C(C)C)C2`?
CHOP UPR activ: 6.3; UPR XBP1 act: 9.6

Results for CCSc1nnc(NC(=O)c2nc(S(=O)(=O)Cc3ccc(F)cc3)ncc2Cl)s1 ?
CHOP UPR activ: 25.3; hiPSC survival: -0.3; UPR XBP1 act: -8.1; Cardio protect: -13.9

What do the screens show for `O=C(COc1ccc(Cl)cc1)NCCSCc1cccc(Cl)c1`?
CHOP UPR activ: -2.2; hiPSC survival: 4.1; UPR XBP1 act: 0.3; Cardio protect: 0.6; CHOP inh: 83.3*
